# Compound activity from PubChem BioAssay.
# M5 antag – CHRM5 antagonism in calcium assay; CHO-hM5 cells, Fluo-8 calcium fluorescence, ACh EC80; P08912; 360,000 tested, 0.59% active; inhibition, % at 3 µM;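 active = inhibition above a per-plate cutoff, the mean of that plate's test compounds plus 3 SD, cut at about 27% in these data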;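 also: 0% = acetylcholine EC80 with DMSO and 100% = DMSO without agonist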
# CHRM5 PAM – positive allosteric modulators of human muscarinic M5 receptor | P08912 | CHO-K1 hM5, Fluo-8 calcium, ACh EC20 PAM; 0% = ACh EC20, 100% = ACh EC100 | activation, % at 3 µM | 360,000 tested, 0.3% active | AID 624038;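 active = activation above the run cutoff, the mean activation of all test compounds plus 3 SD, cut at about 18% in these data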
#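 Assay system: CHO-K1 hM5 cells / Incubation: Fluo-8 loading 80 min at 37 °C plus 30 min room temperature / Technique: Fluo-8 calcium dye fluorescence, kinetic read / Repeats: single replicate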
# M4 PAM – potentiates acetylcholine response at human M4 receptor; 360,000 tested, 0.4% active; CHO-K1 hM4/Gqi5, Fluo-8 calcium fluorescence, ACh EC20; 0% = ACh EC20, 100% = maximal ACh; P08173; activation, % at 3 µM;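 active = activation above its plate's cutoff, the mean activation of sample wells plus 3 SD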
# Target sequence (P08173 whole entry, looked up): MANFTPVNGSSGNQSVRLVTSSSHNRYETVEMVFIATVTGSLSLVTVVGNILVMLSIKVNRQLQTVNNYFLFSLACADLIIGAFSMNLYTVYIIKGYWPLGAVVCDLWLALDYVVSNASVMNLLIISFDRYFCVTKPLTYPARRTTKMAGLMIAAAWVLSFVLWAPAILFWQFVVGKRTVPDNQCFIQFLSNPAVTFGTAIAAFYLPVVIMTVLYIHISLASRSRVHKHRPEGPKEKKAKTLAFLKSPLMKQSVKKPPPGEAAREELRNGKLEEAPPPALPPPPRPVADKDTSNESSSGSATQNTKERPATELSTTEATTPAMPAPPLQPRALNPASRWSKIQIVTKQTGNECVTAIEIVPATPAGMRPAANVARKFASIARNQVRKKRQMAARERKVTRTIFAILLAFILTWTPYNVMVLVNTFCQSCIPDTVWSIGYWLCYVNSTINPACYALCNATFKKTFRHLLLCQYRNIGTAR
# CHRM4 agonist – agonists of human muscarinic M4 receptor (CHRM4); P08173; 360,000 tested, 0.14% active; activation, % at 3 µM; CHO-K1 hM4/Gqi5, Fluo-8 calcium fluorescence; vehicle 0%, full acetylcholine response 100%;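 active = activation above the run mean over all test wells plus 3 SD, cut at about 32% in these data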;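 also: peak over basal fluorescence ratio per well then scaled between controls; 0% = DMSO wells and 100% = acetylcholine at EC100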
# M5 ag – agonists of human muscarinic M5 receptor (CHRM5); P08912; CHO-K1 hM5 cells, Fluo-8 calcium fluorescence; 0% DMSO wells, 100% maximal acetylcholine response; activation, % at 3 µM; 360,000 tested, 0.19% active; AID 624037;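 active = activation above the run's mean over test compounds plus 3 SD, cut at about 23% in these data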;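 also: signal is peak over basal fluorescence ratio across the kinetic read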
# CHRM4 antagonist – CHRM4 antagonism in calcium assay. P08173. CHO-hM4 cells, ACh EC80, Fluo-8 calcium fluorescence. inhibition, % at 3 µM. 360,000 tested, 0.73% active;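 active = inhibition above its plate's cutoff, the mean inhibition of sample wells plus 3 SD, cut at about 27% in these data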;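 also: 0% = acetylcholine EC80 with DMSO and 100% = DMSO without agonist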
# * hit, by the source's call. Shown are actives, neighbours in structure and some others; about 1.8% of the full set was active somewhere.
SMILES,M5 antag,CHRM5 PAM,M4 PAM,CHRM4 agonist,M5 ag,CHRM4 antagonist
CC12CCC(=O)C=C1CCC1C2C(O)CC2(C)C(c3csc(N)n3)CCC12 (stereo not given),13.2,-11.7,-9.0,11.8,-1.2,4.7
COc1ccc(/C=C/CN2CCCC(CCC(=O)NCc3ccc(F)c(F)c3)C2)cc1 (stereo not given),7.2,-11.9,-22.1,1.7,-9.8,71.2*
Cc1ccc(C(=O)NNC(=S)NC(=O)c2ccc(Cl)cc2)cc1,17.8,-30.1,-17.4,130.9*,97.9*,33.3*
O=c1/c(=C/c2ccccc2)sc2nnc(-c3cccs3)n12,-0.1,19.1*,0.9,0.1,2.0,1.3
O=C1NC(=S)S/C1=C\C=C\c1ccc([N+](=O)[O-])o1,48.0*,-10.3,-20.3,22.2,25.5*,68.2*
CCCNC(=O)c1ccccc1NS(=O)(=O)c1ccc(OC)c(OC)c1,5.9,7.7,9.7,0.9,-0.7,-5.0
CCOc1ccc(N2C(=O)CSC2=S)cc1,-0.9,18.4*,4.3,0.4,1.1,-4.7
Cc1ccc(CSc2nccc(-c3c(C)nc4ccccn34)n2)cc1,-6.9,10.7,-2.8,0.5,7.5,4.2
CCOC(=O)C1(Cc2ccccc2)CCN(Cc2cccc(OC)c2O)CC1,-3.5,1.9,-4.6,6.7,3.0,-6.4
Cc1cccc(NC(=O)C2(c3ccc([N+](=O)[O-])cc3)CCCC2)c1,-7.5,-18.6,-5.6,4.5,-6.0,-5.1
CCOC(=O)c1nn(-c2ccc(C)cc2)c(=O)cc1OCC(=O)Nc1cc(C)ccc1OC,-11.2,9.9,-2.1,-1.0,-0.2,-14.5
C[N+]1(C)CCC(OC(=O)C(O)(c2ccccc2)C2CCCC2)C1 (stereo not given),98.4*,-18.6,-15.9,0.2,-1.6,98.9*
Cc1ccc(-n2nc3c(n2)/C(=N/O)CC/C3=N\O)cc1,-3.4,34.5*,13.3,0.4,-3.5,0.1
CCn1c(SCc2ccc(Cl)cc2)nc2nc3c(cc2c1=O)CCCC3,0.8,-1.1,28.3*,-2.1,-0.8,-3.5
Cc1ccc(NC(=O)C2(C)CCN2C(=O)Cc2cc(F)ccc2F)cc1 (stereo not given),-1.8,0.5,3.2,-0.5,0.4,-6.7
NS(=O)(=O)c1ccc(CNC(=O)Cn2nc(C(F)F)cc2C(F)F)cc1,8.8,-7.2,8.6,0.8,3.1,0.9
O=[N+]([O-])c1c(NCCCO)cc(Sc2nc3ccccc3s2)c2nonc12,32.1*,-15.8,-16.0,15.8,0.4,74.9*
CCCCn1nnnc1C1(C)CCC(=O)N1CC(F)(F)F (stereo not given),-1.1,-6.8,6.2,0.3,-0.5,-9.7
COc1ccc(NC(=O)Nc2cccc([N+](=O)[O-])c2)cc1Cl,30.6*,-18.6,-11.6,14.6,4.7,13.6
CCOc1ccc(C(=O)NCc2ccccn2)cc1,0.4,3.4,31.2*,0.8,0.0,0.7
O=S(=O)(NC1CCCC1)c1ccc(S(=O)(=O)NC2CCCC2)cc1,2.0,-8.0,-0.4,9.2,28.2*,10.7
N=c1c2c3c(sc2nc2n1CCCCC2)CCCCC3,6.6,-12.0,-23.8,3.5,-5.9,28.7*
CC(C)(C)NC(=O)CSc1ccc(S(=O)(=O)N2CCOCC2)cn1,-0.3,9.8,7.7,3.9,7.1,-3.0
Cc1ccccc1S(=O)(=O)NC1OC(=O)C(Cl)=C1Cl (stereo not given),-6.6,1.6,1.3,0.4,1.9,-6.1
CCn1ccc(C(=O)NC2=C(C#N)CCC2)n1,-0.7,21.5*,-2.2,-1.4,0.7,-2.3
Cc1cccc(OCc2nnc(SCC(=O)N(C(C)C)C(C)C)n2Cc2ccco2)c1C,6.6,15.3,13.5,0.0,-1.3,-3.3
COc1ccc(S(=O)(=O)Nc2ccc3c(c2)C(=O)N([C@@H](C)CO)C[C@@H](C)[C@H](CN(C)S(=O)(=O)c2ccc(F)cc2)OCCCC[C@H](C)O3)cc1,4.2,1.7,8.5,1.1,1.4,-16.9
